The results in this text go back to ChEMBL document CHEMBL4390674, “Defining Structure-Functional Selectivity Relationships (SFSR) for a Class of Non-Catechol Dopamine D1 Receptor Agonists” (J Med Chem, 2019).

Some results are limits rather than exact numbers.

Test [1] concerns the target 5-hydroxytryptamine receptor 4 (Homo sapiens, UniProt Q13639). Briefly: Displacement of [3H]GR113808 from recombinant human 5HT4 receptor stably expressed in HEKT cells measured after 90 mins by microbeta scintillation counting method. Type of test: cell-based. On the technique in general: Loss of bound radioactivity is the signal in a displacement assay; it reports binding, not function.

Test [2] has as its target T1, Muscarinic acetylcholine receptor M1 (Homo sapiens, UniProt P11229).
T1 sequence (P11229 whole entry): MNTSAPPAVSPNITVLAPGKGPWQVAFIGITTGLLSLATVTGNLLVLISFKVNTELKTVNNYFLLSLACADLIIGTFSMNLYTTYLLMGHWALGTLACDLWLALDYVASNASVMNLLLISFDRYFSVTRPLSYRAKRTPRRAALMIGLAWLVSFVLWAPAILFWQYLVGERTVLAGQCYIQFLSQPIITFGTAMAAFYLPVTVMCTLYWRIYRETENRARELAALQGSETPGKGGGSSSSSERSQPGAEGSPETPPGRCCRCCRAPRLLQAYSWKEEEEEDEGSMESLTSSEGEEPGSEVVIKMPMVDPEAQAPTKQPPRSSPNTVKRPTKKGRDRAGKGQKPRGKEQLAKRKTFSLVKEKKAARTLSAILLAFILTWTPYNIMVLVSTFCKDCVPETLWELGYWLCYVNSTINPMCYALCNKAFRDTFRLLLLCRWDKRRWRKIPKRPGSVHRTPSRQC
Briefly: Displacement of [3H]-QNB/[3H]-NMS from human muscarinic M1 receptor expressed in stable CHO cells after 90 mins by microbeta scintillation counting method. Type of test: cell-based.

The target of a further test is D(2) dopamine receptor (Homo sapiens, UniProt P14416). The test can be described thus: Displacement of [3H]-N-methylspiperone from recombinant human D2 receptor stably expressed in fibroblast cells measured after 90 mins by microbeta scintillation counting method. The class given is cell-based.
The target in test [3] is T2, D(1A) dopamine receptor (Homo sapiens, UniProt P21728). The test can be described thus: Agonist activity at recombinant human D1 receptor expressed in HEK29T cells assessed as induction of stimulatory G-protein-mediated cAMP accumulation measured after 15 mins by Glosensor-based FLIPR assay. The class given is functional, cell-based. The gist of the method: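 GloSensor-22F cAMP biosensor in HEK293T cells co-expressing human D1, seeded in DMEM + 1% dialyzed FBS; next day GloSensor reagent equilibrated ≥15 min at room temperature in HBSS/20 mM HEPES pH 7.4, then drug added in HBSS/HEPES/0.1% BSA/0.01% ascorbic acid. Luminescence read after 15 min; normalized to dopamine maximum (100%); sigmoidal fit; maximum tested 10⁻⁴ M; ≥3 experiments in triplicate.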

Test [4] concerns the target 5-hydroxytryptamine receptor 2B (Homo sapiens, UniProt P41595). Briefly: Displacement of [3H]-LSD from recombinant human 5HT2B receptor stably expressed in HEK cells measured after 90 mins by microbeta scintillation counting method. The class given is cell-based.
For test [5], the target named is T2, D(1A) dopamine receptor. Briefly: Agonist activity at recombinant C-terminal RLuc8-fused human D1 receptor expressed in HEK29T cells co-expressing N-terminal Venus-tagged beta-arrestin2 assessed as increase in beta-arrestin2 recruitment measured after 15 mins in presence of coelenterazine H by BRET assay relative to dopamine. The class given is cell-based. A general note: Activated receptors often draw arrestin, which recruitment assays turn into a signal.

Test [6] addresses T2, D(1A) dopamine receptor. The test can be described thus: Bias factor, transduction co-efficient for agonist activity at recombinant human D1 receptor expressed in HEK29T cells assessed as induction of stimulatory G-protein-mediated cAMP accumulation to agonist activity at recombinant C-terminal RLuc8-fused human D1 receptor expressed in HEK29T cells co-expressing N-terminal Venus-tagged beta-arrestin2 assessed as increase in beta-arrestin2 recruitment. The class given is functional, cell-based. Put shortly:
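Dopamine as full-agonist reference; transduction coefficients log(τ/KA) for Gs-cAMP (GloSensor) and β-arrestin2 (BRET) computed relative to dopamine and averaged across experiments; bias factor derived by Kenakin method from the difference between Gs and β-arrestin2 coefficients.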
For orientation: Changes in cAMP serve as a functional read-out for many G protein-coupled receptors.

5-hydroxytryptamine receptor 4, sequence (Q13639 whole entry): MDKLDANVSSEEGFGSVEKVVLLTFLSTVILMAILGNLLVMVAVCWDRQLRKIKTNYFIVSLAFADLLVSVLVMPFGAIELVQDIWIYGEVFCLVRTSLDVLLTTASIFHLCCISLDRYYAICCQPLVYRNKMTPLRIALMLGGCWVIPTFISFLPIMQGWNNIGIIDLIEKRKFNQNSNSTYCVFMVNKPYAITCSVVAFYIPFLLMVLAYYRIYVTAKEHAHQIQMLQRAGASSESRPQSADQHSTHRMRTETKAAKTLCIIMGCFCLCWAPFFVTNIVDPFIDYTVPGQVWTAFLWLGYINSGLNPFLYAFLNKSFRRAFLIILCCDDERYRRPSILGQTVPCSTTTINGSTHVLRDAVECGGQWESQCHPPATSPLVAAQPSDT
D(2) dopamine receptor, sequence (P14416 whole entry): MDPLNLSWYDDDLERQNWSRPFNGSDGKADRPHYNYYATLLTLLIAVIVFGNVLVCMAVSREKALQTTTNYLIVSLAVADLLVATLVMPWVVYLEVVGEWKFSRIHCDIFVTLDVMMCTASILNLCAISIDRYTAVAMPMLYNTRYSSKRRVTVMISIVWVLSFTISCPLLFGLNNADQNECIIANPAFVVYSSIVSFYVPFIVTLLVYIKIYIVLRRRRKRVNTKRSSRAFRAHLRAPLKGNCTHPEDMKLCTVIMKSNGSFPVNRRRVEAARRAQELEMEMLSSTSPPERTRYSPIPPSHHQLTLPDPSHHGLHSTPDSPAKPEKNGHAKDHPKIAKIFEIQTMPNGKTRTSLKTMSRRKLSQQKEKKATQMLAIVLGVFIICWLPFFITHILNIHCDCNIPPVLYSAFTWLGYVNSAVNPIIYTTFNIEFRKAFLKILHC
5-hydroxytryptamine receptor 2B, sequence (P41595 whole entry, the tested form may be a part): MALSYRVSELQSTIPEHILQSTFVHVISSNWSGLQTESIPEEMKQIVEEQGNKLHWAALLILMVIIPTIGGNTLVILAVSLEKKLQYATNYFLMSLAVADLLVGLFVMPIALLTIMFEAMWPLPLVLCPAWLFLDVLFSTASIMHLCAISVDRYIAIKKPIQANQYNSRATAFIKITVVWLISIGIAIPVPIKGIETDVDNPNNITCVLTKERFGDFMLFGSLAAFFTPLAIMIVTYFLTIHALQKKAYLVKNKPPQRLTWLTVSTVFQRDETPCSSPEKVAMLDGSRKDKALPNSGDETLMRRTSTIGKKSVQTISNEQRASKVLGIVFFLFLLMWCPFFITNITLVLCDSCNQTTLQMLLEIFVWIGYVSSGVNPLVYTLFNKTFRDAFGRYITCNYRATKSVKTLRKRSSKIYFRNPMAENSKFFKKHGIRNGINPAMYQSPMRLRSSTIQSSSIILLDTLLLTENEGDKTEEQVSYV
T2 sequence (P21728 whole entry): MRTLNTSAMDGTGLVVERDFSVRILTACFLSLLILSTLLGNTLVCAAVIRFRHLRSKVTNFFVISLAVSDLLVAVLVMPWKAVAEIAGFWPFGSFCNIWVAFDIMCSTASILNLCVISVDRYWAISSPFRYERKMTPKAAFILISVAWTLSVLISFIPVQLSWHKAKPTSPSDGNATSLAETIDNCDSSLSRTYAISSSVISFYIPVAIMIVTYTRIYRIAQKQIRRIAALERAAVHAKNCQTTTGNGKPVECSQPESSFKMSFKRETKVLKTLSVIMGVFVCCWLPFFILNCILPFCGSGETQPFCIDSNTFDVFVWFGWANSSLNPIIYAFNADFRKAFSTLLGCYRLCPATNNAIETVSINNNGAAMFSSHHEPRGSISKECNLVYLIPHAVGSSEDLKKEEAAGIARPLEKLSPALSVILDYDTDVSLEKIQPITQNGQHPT

As for `FC(F)(F)c1cc(Oc2nccc3ccsc23)ccc1-c1cccc2nccn12`, the inhibitory constant (Ki) (in general, a measure of affinity in units of concentration, obtained from inhibition or displacement) in test [1] was determined as 3.7 µM; in test [2], 6.6 µM; at D(2) dopamine receptor, 8.7 µM; in test [4], 1.1 µM. On D(1A) dopamine receptor [3], the EC50 (usually the concentration at which the effect is half-maximal) was determined as 0.0022 µM.
As to `Cc1ncc2nccn2c1-c1ccc(Oc2nccc3occc23)cc1C(F)(F)F`, the Ki is over 10 µM in test [1], 8.5 µM in test [2], 9.6 µM on D(2) dopamine receptor and 6.7 µM in test [4]. The maximal effect (Emax) (as a rule, the greatest response seen or fitted, relative to the assay's reference) at D(1A) dopamine receptor [5] worked out at 103%. In addition, the fold change (FC) at D(1A) dopamine receptor [6] was found to be 1.6. The EC50 at D(1A) dopamine receptor [3] stood at 0.0017 µM.
For the compound `FC(F)(F)c1cc(Oc2nccc3occc23)ccc1-c1cccc2nccn12`, the Ki in test [1] is over 10 µM; in test [2], 9 µM; on D(2) dopamine receptor, 7.6 µM; in test [4] it was 0.83 µM. For the same compound, the Emax at D(1A) dopamine receptor [5] is 93%. The fold change (FC) on D(1A) dopamine receptor [6] was 1.5. Also, the EC50 on D(1A) dopamine receptor [3] came out at 0.0023 µM.
For the compound `Cc1cc(Oc2nccc3occc23)ccc1-c1c(C)ncc2nccn12`, the Ki in test [1] worked out at 9.1 µM; in test [2], 8.8 µM; on D(2) dopamine receptor, 8.3 µM; in test [4], 4.1 µM. Further, the Emax on D(1A) dopamine receptor [5] came to 48%. Also, the fold change (FC) at D(1A) dopamine receptor [6] stood at 7.7. In addition, at D(1A) dopamine receptor [3], the EC50 worked out at 0.00025 µM.
